Source: ChEMBL document CHEMBL4715918, “Syntheses and evaluation of acridone-naphthalimide derivatives for regulating oncogene PDGFR-β expression” (Bioorg Med Chem, 2021)

What was measured:
[1] = target: Quadruplex DNA; test: Binding affinity to FAM-labeled 5'-biotin-d [GCTGGGAGAAGGGGGGGCGGCGGGGCAGGGAGGGTGGACGC]-3' G4-quadruplex DNA (unknown origin) by microscale thermophoresis assay; type: nucleic-acid assay
In short: (§1)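 Microscale thermophoresis with DNA held constant at 1 µM. Compound serially diluted 3:4 from 10 µM over 12 points. Samples run in standard glass capillaries with LED and laser power both at 20%. KD derived by fitting.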

[2] = Toxicity in nude BALB/c mouse xenografted with human MCF7 cells assessed as lung weight at 2.5 to 10 mg/kg, ip administered for 34 days; type: organism-based; settings: in vivo, 816 h, dose 2.5-10 mg/kg, time 34 day
[3] = test system: MCF7; test: Inhibition of colony formation in human MCF7 cells after 7 days by crystal staining based assay; type: functional, cell-based; settings: dose 0.3125-2.5 µM, time 7.0 day
In short: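 MCF-7 cells were seeded at 1,000/well and grown 24 h, then exposed 7 days to 2.5, 1.25, 0.625, 0.3125 μM compound or DMSO. Colonies were fixed in methanol, stained with crystal violet and imaged.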

[4] = test system: MCF7; test: Induction apoptosis in human MCF7 cells assessed as viable cells at 5 uM incubated for 24 hrs by Annexin-FTTC/PI staining based flow cytometric analysis (reference value: 99.7%); type: functional; settings: read-out: Activity
[5] = test system: MCF7; test: Antitumour activity against human MCF7 cells xenografted in nude BALB/c mouse assessed as tumour volume at 2.5 mg/kg, ip administered for 34 days (reference value: 1530 mm3); type: functional; settings: time 34 day
[6] = test system: MCF7; test: Induction of cell cycle arrest in human MCF7 cells assessed as accumulation at G2/M phase after 48 hrs by propidium iodide staining based flow cytometric analysis; type: functional; settings: dose 0.625-10 µM
In short: (§2)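 MCF-7 cells, 2 × 10^5/well, were pre-grown 12 h, then treated with 10, 5, 2.5, 1.25, 0.625 μM compound or DMSO. Cells were fixed in 75% ethanol at −20 °C overnight. Staining was 50 μg/mL PI with RNase A, 30 min at room temperature in the dark. Flow cytometry collected 10,000 events; phase distribution was determined.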

[7] = test system: MCF7; test: Binding affinity to wild type PDGFRbeta promoter (unknown origin) in human MCF7 cells assessed as down regulation of PDGFRbeta expression at 1.25 to 20 uM after 12 hrs; settings: dose 1.25-20 µM
[8] = test system: MCF7; test: Induction apoptosis in human MCF7 cells incubated for 24 hrs by Annexin-FTTC/PI staining based flow cytometric analysis; type: functional, cell-based; settings: dose 1.25-5 µM
[9] = Binding affinity to 5'-biotin-d [GCGTCCACCCTCCCTGCCCCGCCGCCCCCCCITCTCCCAGC]-3' i-motif DNA (unknown origin) by surface plasmon resonance assay
In short: (§3)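 SPR: biotinylated oligomers were captured on a neutravidin chip at ~1000 RU, with a blank reference cell. Running buffer was 20 mM MES pH 5.5, 100 mM KCl, 0.05% Tween-20 for the i-motif, or 50 mM Tris-HCl pH 7.4, 100 mM KCl for the G-quadruplex. Ligand was injected at 0–10 μM (six concentrations), with 200 s association and 300 s dissociation at 25 °C.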

[10] = test system: MCF7; test: Binding affinity to wild type PDGFRbeta promoter (unknown origin) in human MCF7 cells after 48 hrs by dual luciferase reporter assay; type: cell-based
In short: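 MCF-7 cells were transfected with 200 ng psiCHECK2 plasmid carrying the wild-type PDGFR-β promoter. After 4 h, compound was added at various concentrations and cells were incubated 48 h at 37 °C. Cells were washed with cold PBS and dual-luciferase signals read for 10 s. Renilla activity was normalised to firefly.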

[11] = test system: MCF7; test: Induction apoptosis in human MCF7 cells assessed as late apoptotic cells at 2.5 uM incubated for 24 hrs by Annexin-FTTC/PI staining based flow cytometric analysis (reference value: 0%); type: functional
[12] = Binding affinity to 5'-FAM-GCGTCCACCCTCCCTGCCCCGCCGCCCCCCCTTCTCCCAGC-TAMRA-3' i-motif DNA (unknown origin) at pH 5.5 assessed as unfolding i-motif structure
[13] = test system: MCF7; test: Binding affinity to wild type PDGFRbeta promoter (unknown origin) in human MCF7 cells assessed as down regulation of PDGFRbeta mRNA expression at 1.25 to 20 uM after 12 hrs by RT-PCR analysis; type: cell-based; settings: dose 1.25-20 µM
[14] = test system: MCF7; test: Induction apoptosis in human MCF7 cells assessed as late apoptotic cells at 5 uM incubated for 24 hrs by Annexin-FTTC/PI staining based flow cytometric analysis (reference value: 0%); type: functional
[15] = test system: MCF7; test: Antitumour activity against human MCF7 cells xenografted in nude BALB/c mouse assessed as tumour growth inhibition at 10 mg/kg, ip administered for 34 days relative to control; type: functional; settings: 816 h, time 34 day, read-out: TGI
[16] = test system: MCF7; test: Antitumour activity against human MCF7 cells xenografted in nude BALB/c mouse assessed as tumour volume at 5 mg/kg, ip administered for 34 days (reference value: 1530 mm3); type: functional; settings: time 34 day
[17] = target: Quadruplex DNA; test: Binding affinity to 5'-biotin-d [GCTGGGAGAAGGGGGGGCGGCGGGGCAGGGAGGGTGGACGC]-3' G4-quadruplex DNA (unknown origin) by surface plasmon resonance assay; type: nucleic-acid assay; in short: as §3
[18] = test system: HEK293; test: Cytotoxicity against HEK293 cells assessed as reduction in cell viability after 48 hrs by MTT assay; type: cell-based; settings: Homo sapiens, HEK293, 48 h
In short: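 MTT assay: cells seeded at 5.0 × 10³/well, grown 12 h, then exposed to graded compound concentrations for 48 h at 37 °C/5% CO2. 2.5 mg/mL MTT was added for 4 h, formazan dissolved in DMSO, and absorbance read at 570 nm. Each dose in triplicate; IC50 from percent survival versus negative control.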

[19] = Toxicity in nude BALB/c mouse xenografted with human MCF7 cells assessed as liver weight at 2.5 to 10 mg/kg, ip administered for 34 days; type: organism-based; settings: in vivo, 816 h, dose 2.5-10 mg/kg, time 34 day
In short: (§4)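 Nude BALB/c females bearing subcutaneous MCF-7 xenografts were dosed ip once daily for 34 days at 2.5, 5.0 or 10 mg/kg, with saline vehicle (100 µL) as control. Body weight was recorded every 2 days. After euthanasia by cervical dislocation, heart, liver, spleen and kidney were removed and weighed.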

[20] = Toxicity in nude BALB/c mouse xenografted with human MCF7 cells assessed as kidney weight at 2.5 to 10 mg/kg, ip administered for 34 days; type: organism-based; settings: in vivo, 816 h, dose 2.5-10 mg/kg, time 34 day; in short: as §4
[21] = Binding affinity to FAM-labeled 5'-biotin-d [GCGTCCACCCTCCCTGCCCCGCCGCCCCCCCITCTCCCAGC]-3' i-motif DNA (unknown origin) by microscale thermophoresis assay; in short: as §1
[22] = test system: MCF7; test: Induction of cell cycle arrest in human MCF7 cells assessed as accumulation at G2/M phase at 0.625 to 10 uM after 48 hrs by propidium iodide staining based flow cytometric analysis (reference value: 15.8%); type: functional; settings: dose 0.625-10 µM; in short: as §2
[23] = test system: MCF7; test: Induction apoptosis in human MCF7 cells assessed as necrotic cells at 5 uM incubated for 24 hrs by Annexin-FTTC/PI staining based flow cytometric analysis (reference value: 0.11%); type: functional
[24] = test system: MCF7; test: Induction apoptosis in human MCF7 cells assessed as necrotic cells at 2.5 uM incubated for 24 hrs by Annexin-FTTC/PI staining based flow cytometric analysis (reference value: 0.11%); type: functional

In the case of `Cc1ccc2c(c1)c(=O)c1cc(C(=O)NCCCN(C)CCCN3C(=O)c4cccc5c(N6CCN(C)CC6)ccc(c45)C3=O)ccc1n2-c1ccc(C(=O)NCCCN(C)CCCN2C(=O)c3cccc4c(N5CCN(C)CC5)ccc(c34)C2=O)cc1`, the Kd [1] is reported as 6.11 µM, the Activity [2] is reported as “Non-Toxic” and the inhibition [3] is reported as “Dose-dependent effect”. The viability at 5 µM [4] was 13%, the Activity [5] was 985.1 mm3 and the Activity [6] was “Dose-dependent effect”. The Activity [7] was “Dose-dependent effect”, the Activity [8] was “Dose-dependent effect” and the Kd [9] was 3.12 µM. The Activity [10] was “Dose-dependent effect”, the Activity [11] was 1.96% and the Activity [12] was “Dose-dependent effect”. For the same molecule, the Activity [13] was “Dose-dependent effect”, the Activity [14] was 51.1% and the inhibition in vivo at 10 mg/kg [15] was 56.5%. It also gave an Activity [16] of 780 mm3, a Kd [17] of 3.23 µM and an IC50 [18] greater than 50 µM. For the same molecule, the Activity [19] was “Non-Toxic”, the Activity [20] was “Non-Toxic” and the Kd [21] was 4.52 µM. The Activity [22] was 31.5%, the Activity [23] was 2.42% and the Activity [24] was 0.49%.
